Active and inactive are the calls of the source. The calls are words filed in the database; no cut-off is given here.
What was measured:
[1] = target: Histone deacetylase 2 (Homo sapiens, UniProt Q92769); assay: Inhibition of HDAC2 (unknown origin)
[2] = target: T1, Protein deacetylase HDAC6 (Homo sapiens) (UniProt Q9UBN7); assay: Inhibition of HDAC6 (unknown origin)
T1 sequence (whole entry): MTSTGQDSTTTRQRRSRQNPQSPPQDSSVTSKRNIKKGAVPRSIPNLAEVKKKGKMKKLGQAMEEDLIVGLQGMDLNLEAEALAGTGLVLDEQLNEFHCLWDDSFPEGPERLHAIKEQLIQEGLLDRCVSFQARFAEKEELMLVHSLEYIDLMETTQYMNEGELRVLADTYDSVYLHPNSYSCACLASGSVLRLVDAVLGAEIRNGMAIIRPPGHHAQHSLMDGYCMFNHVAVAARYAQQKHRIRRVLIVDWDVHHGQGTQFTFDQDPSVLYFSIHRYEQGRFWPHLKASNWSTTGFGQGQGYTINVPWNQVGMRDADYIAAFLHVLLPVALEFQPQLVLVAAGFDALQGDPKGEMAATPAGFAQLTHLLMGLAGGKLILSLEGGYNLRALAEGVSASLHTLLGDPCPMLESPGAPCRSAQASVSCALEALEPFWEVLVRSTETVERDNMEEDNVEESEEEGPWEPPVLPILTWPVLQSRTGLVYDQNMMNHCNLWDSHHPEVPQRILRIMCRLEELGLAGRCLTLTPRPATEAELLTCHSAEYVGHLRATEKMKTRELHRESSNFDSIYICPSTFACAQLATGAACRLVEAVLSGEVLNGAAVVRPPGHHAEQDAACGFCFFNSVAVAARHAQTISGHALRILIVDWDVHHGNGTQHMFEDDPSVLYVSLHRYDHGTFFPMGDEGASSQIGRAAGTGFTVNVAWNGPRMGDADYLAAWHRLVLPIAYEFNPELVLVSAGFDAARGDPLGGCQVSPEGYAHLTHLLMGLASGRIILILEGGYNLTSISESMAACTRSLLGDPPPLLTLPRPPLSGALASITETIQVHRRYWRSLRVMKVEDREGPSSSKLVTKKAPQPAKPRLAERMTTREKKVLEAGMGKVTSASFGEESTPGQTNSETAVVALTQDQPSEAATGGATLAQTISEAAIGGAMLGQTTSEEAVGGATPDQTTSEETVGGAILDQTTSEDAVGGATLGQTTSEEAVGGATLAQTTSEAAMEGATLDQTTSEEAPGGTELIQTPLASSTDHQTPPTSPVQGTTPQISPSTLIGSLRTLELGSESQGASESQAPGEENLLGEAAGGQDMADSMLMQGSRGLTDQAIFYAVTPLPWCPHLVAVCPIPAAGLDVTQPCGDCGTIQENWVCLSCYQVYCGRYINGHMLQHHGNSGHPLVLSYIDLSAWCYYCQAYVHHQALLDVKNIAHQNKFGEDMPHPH

[3] = target: Histone deacetylase 4 (Homo sapiens) (UniProt P56524); assay: Inhibition of HDAC4 (unknown origin)
[4] = target: T2, Histone deacetylase 8 (Homo sapiens) (UniProt Q9BY41); assay: Inhibition of HDAC8 (unknown origin)
T2 sequence (whole entry): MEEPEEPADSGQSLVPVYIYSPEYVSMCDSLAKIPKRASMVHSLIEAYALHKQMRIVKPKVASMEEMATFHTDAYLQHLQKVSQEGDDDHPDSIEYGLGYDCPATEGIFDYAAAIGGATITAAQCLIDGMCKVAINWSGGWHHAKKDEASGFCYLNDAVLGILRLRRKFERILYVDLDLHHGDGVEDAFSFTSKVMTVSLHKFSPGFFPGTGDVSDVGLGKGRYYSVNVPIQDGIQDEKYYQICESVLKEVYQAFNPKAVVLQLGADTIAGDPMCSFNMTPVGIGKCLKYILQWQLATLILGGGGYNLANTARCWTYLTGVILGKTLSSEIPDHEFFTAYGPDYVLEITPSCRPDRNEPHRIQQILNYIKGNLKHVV

[5] = target: Histone deacetylase 5 (Homo sapiens) (UniProt Q9UQL6); assay: Inhibition of HDAC5 (unknown origin)
[6] = target: T3, NAD-dependent protein deacetylase sirtuin-1 (Homo sapiens) (UniProt Q96EB6); assay: Inhibition of His-tagged human recombinant SIRT1 expressed in Escherichia coli at 20 uM using Cbz-Lys(Ac)-AMC as substrate by fluorescence assay
T3 sequence (whole entry): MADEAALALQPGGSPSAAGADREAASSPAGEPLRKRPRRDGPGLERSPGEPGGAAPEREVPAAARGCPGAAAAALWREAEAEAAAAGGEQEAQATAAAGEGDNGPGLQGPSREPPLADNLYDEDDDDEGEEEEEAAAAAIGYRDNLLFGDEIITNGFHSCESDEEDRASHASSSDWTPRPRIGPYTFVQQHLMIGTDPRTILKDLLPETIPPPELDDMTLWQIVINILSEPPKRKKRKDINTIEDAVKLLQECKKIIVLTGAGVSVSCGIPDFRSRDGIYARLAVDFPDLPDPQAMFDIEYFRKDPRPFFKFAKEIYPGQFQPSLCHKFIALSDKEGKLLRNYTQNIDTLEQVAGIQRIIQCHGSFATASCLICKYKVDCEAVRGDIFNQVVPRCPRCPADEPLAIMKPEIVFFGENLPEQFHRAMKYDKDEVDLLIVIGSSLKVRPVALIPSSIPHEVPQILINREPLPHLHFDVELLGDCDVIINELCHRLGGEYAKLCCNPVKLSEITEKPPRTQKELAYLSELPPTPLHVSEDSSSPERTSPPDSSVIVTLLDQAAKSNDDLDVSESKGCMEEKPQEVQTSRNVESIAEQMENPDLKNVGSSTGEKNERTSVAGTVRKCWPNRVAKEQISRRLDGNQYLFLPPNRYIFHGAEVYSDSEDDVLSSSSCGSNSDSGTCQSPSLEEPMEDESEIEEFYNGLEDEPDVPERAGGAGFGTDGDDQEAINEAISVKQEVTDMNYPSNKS
Procedure, shortened: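 Fluorescence deacetylase assay with in-house Cbz-Lys(Ac)-AMC substrate. Values are means of three experiments on racemic material. Single-point lines were tested at 20 µM, and less than 20% inhibition was scored as no inhibition.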

Sequence of Histone deacetylase 4 (Homo sapiens) (P56524 whole entry): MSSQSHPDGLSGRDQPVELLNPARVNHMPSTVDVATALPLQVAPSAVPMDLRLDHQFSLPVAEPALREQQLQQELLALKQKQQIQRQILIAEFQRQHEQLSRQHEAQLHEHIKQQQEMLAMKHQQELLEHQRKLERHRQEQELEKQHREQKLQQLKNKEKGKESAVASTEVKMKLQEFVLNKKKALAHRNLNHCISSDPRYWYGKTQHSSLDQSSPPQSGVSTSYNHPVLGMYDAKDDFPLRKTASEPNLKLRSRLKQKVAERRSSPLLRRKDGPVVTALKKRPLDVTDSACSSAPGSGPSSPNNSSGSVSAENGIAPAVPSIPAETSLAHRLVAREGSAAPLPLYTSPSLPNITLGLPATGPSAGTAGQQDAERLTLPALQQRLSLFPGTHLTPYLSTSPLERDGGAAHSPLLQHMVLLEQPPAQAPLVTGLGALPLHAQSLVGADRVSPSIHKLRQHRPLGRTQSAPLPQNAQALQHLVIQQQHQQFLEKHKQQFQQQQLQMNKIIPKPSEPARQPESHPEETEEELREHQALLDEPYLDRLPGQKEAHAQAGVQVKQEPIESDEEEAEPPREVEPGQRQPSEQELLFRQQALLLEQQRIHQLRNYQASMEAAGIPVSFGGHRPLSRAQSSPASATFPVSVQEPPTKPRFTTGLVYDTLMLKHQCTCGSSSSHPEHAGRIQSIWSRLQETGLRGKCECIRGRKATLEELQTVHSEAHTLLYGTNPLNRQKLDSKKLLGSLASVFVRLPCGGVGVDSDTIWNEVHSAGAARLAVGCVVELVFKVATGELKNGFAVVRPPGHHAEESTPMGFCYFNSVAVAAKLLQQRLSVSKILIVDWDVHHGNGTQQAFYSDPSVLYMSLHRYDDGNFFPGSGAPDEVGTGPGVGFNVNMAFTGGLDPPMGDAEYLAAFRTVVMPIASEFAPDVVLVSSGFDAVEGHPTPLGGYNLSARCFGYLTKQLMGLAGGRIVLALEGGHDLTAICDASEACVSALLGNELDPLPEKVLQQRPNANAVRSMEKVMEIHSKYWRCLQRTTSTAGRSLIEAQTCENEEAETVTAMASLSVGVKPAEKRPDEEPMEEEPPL
Sequence of Histone deacetylase 5 (Homo sapiens) (Q9UQL6 whole entry): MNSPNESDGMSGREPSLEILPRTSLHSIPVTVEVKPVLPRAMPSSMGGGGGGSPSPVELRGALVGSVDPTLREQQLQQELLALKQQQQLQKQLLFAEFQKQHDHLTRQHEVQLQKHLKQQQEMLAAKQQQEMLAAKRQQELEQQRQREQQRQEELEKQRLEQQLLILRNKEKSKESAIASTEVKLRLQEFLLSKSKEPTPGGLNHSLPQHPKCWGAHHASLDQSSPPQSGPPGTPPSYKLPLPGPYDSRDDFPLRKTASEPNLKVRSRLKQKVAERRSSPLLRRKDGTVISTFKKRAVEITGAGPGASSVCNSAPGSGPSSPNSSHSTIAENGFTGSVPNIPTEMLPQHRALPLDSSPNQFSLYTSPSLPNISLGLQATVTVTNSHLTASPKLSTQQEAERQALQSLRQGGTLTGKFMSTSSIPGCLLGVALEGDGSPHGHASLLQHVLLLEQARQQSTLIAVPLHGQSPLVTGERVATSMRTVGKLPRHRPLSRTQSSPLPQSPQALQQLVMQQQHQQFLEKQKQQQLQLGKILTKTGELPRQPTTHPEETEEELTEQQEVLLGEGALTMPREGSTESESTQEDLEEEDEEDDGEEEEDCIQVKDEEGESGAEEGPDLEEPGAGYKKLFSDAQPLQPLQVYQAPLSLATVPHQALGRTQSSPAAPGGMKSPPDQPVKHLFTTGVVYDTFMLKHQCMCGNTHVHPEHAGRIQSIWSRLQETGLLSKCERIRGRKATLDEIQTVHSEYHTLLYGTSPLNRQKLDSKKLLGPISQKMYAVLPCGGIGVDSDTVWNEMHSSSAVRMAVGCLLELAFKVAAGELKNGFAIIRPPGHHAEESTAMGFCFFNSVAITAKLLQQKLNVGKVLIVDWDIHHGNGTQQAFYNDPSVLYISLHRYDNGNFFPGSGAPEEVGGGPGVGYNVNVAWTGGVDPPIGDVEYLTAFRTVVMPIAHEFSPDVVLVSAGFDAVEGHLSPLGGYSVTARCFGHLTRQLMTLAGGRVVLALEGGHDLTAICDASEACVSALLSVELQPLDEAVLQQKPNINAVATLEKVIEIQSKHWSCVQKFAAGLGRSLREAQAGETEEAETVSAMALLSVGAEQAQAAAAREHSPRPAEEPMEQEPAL
Sequence of Histone deacetylase 2 (Q92769 whole entry): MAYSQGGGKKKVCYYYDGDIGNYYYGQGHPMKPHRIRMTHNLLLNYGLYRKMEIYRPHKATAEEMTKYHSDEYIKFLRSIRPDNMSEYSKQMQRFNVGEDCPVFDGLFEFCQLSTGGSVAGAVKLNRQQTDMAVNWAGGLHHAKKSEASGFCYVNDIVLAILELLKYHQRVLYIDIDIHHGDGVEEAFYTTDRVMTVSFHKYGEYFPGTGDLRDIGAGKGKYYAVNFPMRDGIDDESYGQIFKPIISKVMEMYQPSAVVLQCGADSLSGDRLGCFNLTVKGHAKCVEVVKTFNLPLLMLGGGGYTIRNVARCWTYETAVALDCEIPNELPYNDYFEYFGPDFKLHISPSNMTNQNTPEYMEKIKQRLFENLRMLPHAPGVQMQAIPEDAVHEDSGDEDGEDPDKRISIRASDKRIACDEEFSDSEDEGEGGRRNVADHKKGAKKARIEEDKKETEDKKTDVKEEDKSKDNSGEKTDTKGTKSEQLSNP

| SMILES | inhibition [1] | inhibition [2] | inhibition [3] | inhibition [4] | inhibition [5] | inhibition [6] [%] |
| --- | --- | --- | --- | --- | --- | --- |
| COc1ccc(-c2n[nH]c3c2CCCC3C(N)=O)cc1 (racemic) | inactive | inactive | inactive | inactive | inactive | < 20 |
| NC(=O)C1CCCc2c(-c3ccc(C(F)(F)F)cc3)n[nH]c21 (racemic) | inactive | inactive | inactive | inactive | inactive | < 20 |
| NC(=O)C1CCCc2c(-c3ccc(Cl)cc3Cl)n[nH]c21 (racemic) | inactive | inactive | inactive | inactive | inactive | 24 |
| NC(=O)C1CCCc2c(-c3cccc(Cl)c3)n[nH]c21 (racemic) | inactive | inactive | inactive | inactive | inactive | 27 |
| NC(=O)C1Cc2ccccc2Cc2c(-c3ccc(Cl)cc3)n[nH]c21 (racemic) | inactive | inactive | inactive | inactive | inactive | 42 |
| NC(=O)C1CC2(Cc3c(-c4ccc(Cl)cc4)n[nH]c31)OCCO2 (racemic) | inactive | inactive | inactive | inactive | inactive | < 20 |
| NC(=O)C1CCCc2c(-c3cccs3)n[nH]c21 (racemic) | inactive | inactive | inactive | inactive | inactive | 47 |
| CC1(C)CCC(C(N)=O)c2[nH]nc(-c3ccc(Cl)cc3)c21 (racemic) | inactive | inactive | inactive | inactive | inactive | < 20 |

Next, values leading:

| inhibition [1] | inhibition [2] | inhibition [3] | inhibition [4] | inhibition [5] | inhibition [6] [%] | SMILES |
| --- | --- | --- | --- | --- | --- | --- |
| inactive | inactive | inactive | inactive | inactive | < 20 | NC(=O)C1CCCc2c(-c3ccccc3Cl)n[nH]c21 (racemic) |
| inactive | inactive | inactive | inactive | inactive | 44 | NC(=O)C1CCCc2c(-c3ccccc3)n[nH]c21 (racemic) |
| inactive | inactive | inactive | inactive | inactive | < 20 | Cn1c(-c2n[nH]c3c2CC(C)(C)CC3C(N)=O)cc2ccccc21 (racemic) |
| inactive | inactive | inactive | inactive | inactive | 31 | Cn1c(-c2n[nH]c3c2CCCC3C(N)=O)cc2cc(Cl)ccc21 (racemic) |
